Measured values taken from ChEMBL document CHEMBL4017487, “Design and Synthesis of γ- and δ-Lactam M1 Positive Allosteric Modulators (PAMs): Convulsion and Cholinergic Toxicity of an M1-Selective PAM with Weak Agonist Activity” (J Med Chem, 2017).
Where a chain is given by its changes, count along the chain named. In brackets after ≈: the same amount, converted by molar mass. Activity calls are given as the source filed them. No cut-off for these calls is given here.

Key:
[1] = Ratio of AUC in dog brain to plasma at 0.5 mg/kg, po or 0.1 mg/kg, iv administered as single bolus dose; format: ADME, organism-based, Canis lupus familiaris; conditions: read-out: Ratio AUC
Procedure, shortened: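 Brain/plasma ratio computed from AUC of total drug in brain and total drug in plasma.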

[2] = target: T1, Muscarinic acetylcholine receptor M1 (Homo sapiens, UniProt P11229); assay: Ratio of intrinsic activity at human muscarinic acetylcholine receptor M1 expressed in CHO cells by beta-arrestin recruitment assay to intrinsic activity at human muscarinic acetylcholine receptor M1 expressed in CHO cells assessed as increase in calcium mobilization; format: ADME, cell-based
T1 sequence (P11229 whole entry): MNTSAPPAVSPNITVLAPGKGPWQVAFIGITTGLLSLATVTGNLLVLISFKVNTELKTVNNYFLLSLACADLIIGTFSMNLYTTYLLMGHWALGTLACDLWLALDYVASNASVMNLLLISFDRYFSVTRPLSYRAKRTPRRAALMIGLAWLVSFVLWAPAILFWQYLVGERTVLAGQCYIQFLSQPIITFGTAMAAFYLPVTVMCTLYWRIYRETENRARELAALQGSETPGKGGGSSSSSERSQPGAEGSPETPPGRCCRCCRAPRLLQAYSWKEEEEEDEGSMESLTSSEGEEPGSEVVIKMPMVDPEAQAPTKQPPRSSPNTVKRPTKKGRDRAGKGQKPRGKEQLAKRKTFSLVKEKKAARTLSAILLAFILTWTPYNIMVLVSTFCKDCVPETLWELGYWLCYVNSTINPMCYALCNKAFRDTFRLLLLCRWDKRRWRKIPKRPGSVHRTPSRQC

Mus musculus [3] = assay: In vivo agonist activity at muscarinic acetylcholine receptor M1 in C57BL/6 mouse assessed as unbound brain concentration required to show 2 fold increase in IP1 accumulation in striatum at 1 to 10 mg/kg, sc measured after 2 hrs; format: organism-based
Procedure, shortened: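 Cb,u giving a 2-fold rise in striatal IP1 in C57BL/6 mice, estimated by interpolation of individual-mouse IP1 versus free brain exposure data.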

[4] = Intrinsic clearance in human liver microsomes; format: ADME, microsome; conditions: read-out: CLH
Brain [5] = assay: Unbound brain concentration in scopolamine-induced memory impairment Wistar rat model at 0.32 mg/kg, sc measured after 1.25 hrs by LC-MS/MS analysis; format: ADME, organism-based; conditions: in vivo
Mus musculus [6] = assay: In vivo agonist activity at muscarinic acetylcholine receptor M1 in C57BL/6 mouse assessed as increase in IP1 accumulation in striatum at 1 to 10 mg/kg, sc measured after 2 hrs; format: organism-based
Procedure, shortened: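 C57BL/6 mice dosed with compound or vehicle, then ex vivo striatal IP1 and free brain concentration (Cb,u) measured. Data points are individual mice.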

Canis familiaris [7] = assay: Cholinergic toxicity in dog assessed as emesis at 5 mg/kg, po administered as single dose using shydroxypropyl cellulose/docusate sodium formulation after 0.5 to 1.3 hrs; format: organism-based, Canis lupus familiaris; conditions: in vivo
Procedure, shortened: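 Single-dose oral dose-escalation study, 1 dog/sex/dose. The 5 mg/kg dose was given as a nanosuspension in hydroxypropyl cellulose SL with 0.05% docusate sodium in purified water. Cholinergic clinical signs were recorded at approximate hours postdose, alongside unbound plasma Cmax.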

[8] = Clearance in rat at 0.5 mg/kg, iv administered as single bolus dose; format: ADME, organism-based; conditions: in vivo
Procedure, shortened: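 Rat, single IV bolus of 0.5 mg/kg as a solution in 20% HPBCD; observed plasma clearance.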

[9] = target: T1, Muscarinic acetylcholine receptor M1; assay: Positive allosteric modulation of human muscarinic acetylcholine receptor M1 expressed in CHO cells assessed as increase in acetylcholine-induced beta-arrestin recruitment by measuring functional co-operativity with acetylcholine; format: ADME, cell-based
[10] = target: T1, Muscarinic acetylcholine receptor M1; assay: Agonist activity at human muscarinic acetylcholine receptor M1 expressed in CHO cells assessed as increase in calcium mobilization at 30 uM incubated for 10 mins by Fluo-8-AM dye based FLIPR assay relative to acetylcholine; format: cell-based
Canis familiaris [11] = assay: Cholinergic toxicity in dog assessed as ataxia at 5 mg/kg, po administered as single dose using spray dried dispersion formulation after 2 hrs; format: organism-based, Canis lupus familiaris; conditions: in vivo
Procedure, shortened: (§1)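 Dog single oral dose escalation: 1/sex at 5 mg/kg for each formulation; 1 female at 15 mg/kg. Spray-dried dispersion: 23% drug loading with 0.5% methylcellulose and 100 mM citrate buffer. Clinical signs timed in approximate hours postdose; unbound plasma Cmax.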

[12] = Cholinergic toxicity in po dosed rat administered as single dose after 1 to 1.5 hrs post dose; format: organism-based; conditions: in vivo
Procedure, shortened: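 Rat single oral dose escalation, 3/sex/dose. 1 and 5 mg/kg as a 0.5% methylcellulose suspension; 15 and 45 mg/kg as a nanosuspension (1.25% w/v hydroxypropyl cellulose SL, 0.05% docusate sodium in water).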

[13] = Thermodynamic solubility of the compound in FeSSIF at pH 6.3; conditions: read-out: Therm_solubility
Canis familiaris [14] = assay: Cholinergic toxicity in dog assessed as circling behaviour at 5 mg/kg, po administered as single dose using spray dried dispersion formulation after 4.3 hrs; format: organism-based, Canis lupus familiaris; conditions: in vivo; procedure, shortened: as §1
Rattus norvegicus [15] = assay: Toxicity in rat assessed as unbound Cmax in plasma required to show convulsions at 45 mg/kg, po administered as single dose; format: organism-based; conditions: in vivo
Brain [16] = assay: Unbound brain concentration in scopolamine-induced memory impairment Wistar rat model at 0.32 mg/kg, sc measured at 1.25 hrs post dose by LC-MS/MS analysis; conditions: in vivo
[17] = target: T2, Muscarinic acetylcholine receptor M1 (Rattus norvegicus, UniProt P08482); assay: Positive allosteric modulation of muscarinic acetylcholine receptor M1 in Sprague-Dawley rat brain hippocampal slices assessed as increase in carbachol-induced firing rate at CA1 pyramidal neurons at 3 uM after 10 mins in presence of M1 antagonist VU0255035 by electrophysiology method
T2 sequence (P08482 whole entry): T1 sequence (P11229 whole entry) with A5V, T254S, P309S, R320K, A337G, I413V
Procedure, shortened: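 Hippocampal CA1 spike-rate assay in PAM mode (EC20 carbachol) with a reportedly M1-selective muscarinic antagonist added to the slices.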

Rattus norvegicus [18] = assay: Toxicity in rat assessed as unbound plasma concentration required for convulsions at 45 mg/kg, po administered as single dose after 1 to 6 hrs; format: organism-based; conditions: in vivo
Rattus norvegicus [19] = assay: Toxicity in rat assessed as unbound Cmax in brain required to show convulsions at 45 mg/kg, po administered as single dose; format: organism-based; conditions: in vivo
Rattus norvegicus [20] = assay: Reversal of scopolamine-induced memory impairment in Wistar rat assessed as […] in hidden platform during 5 days training period at 0.32 to 3.2 mg/kg, sc administered 15 mins prior to test for 5 consecutive days followed by scopolamine challenge 30 mins prior to test by Morris water maze test; format: functional, organism-based

Cc1cc2c(cc1Cc1ccc(-c3cocn3)cc1)C(=O)N([C@H]1CCOC[C@@H]1O)C2
Kp [1]: 0.7
Ratio [2]: 1.4
Drug uptake(free) (Mus musculus [3]): 22 nM
CLint scaled [4]: < 8 mL/min/kg
Drug uptake(free) (Brain [5]): 3.4 nM
Activity (Mus musculus [6]): Active
Activity (Canis familiaris [7]): Toxic
clearance [8]: 2.4 mL/min/kg
log(activity) [9]: 2.9
Activity [10]: 23%
Activity (Canis familiaris [11]): Toxic
NOAEL [12]: 15 mg/kg
solubility thermodynamic [13]: 39.7 µg/mL (≈ 98.2 µM)
Activity (Canis familiaris [14]): Toxic
fCmax (Rattus norvegicus [15]): 2310 nM
Drug uptake(free) (Brain [16]): 3.2 nM
Activity [17]: Not Active
Cp(f) (Rattus norvegicus [18]): 2310 nM
fCmax (Rattus norvegicus [19]): 440 nM
Activity (Rattus norvegicus [20]): Active
